Test results: ChEMBL document CHEMBL2413016, “Synthesis and in vivo evaluation of [(18)F]2-(4-(4-(2-(2-fluoroethoxy)phenyl)piperazin-1-yl)butyl)-4-methyl-1,2,4-triazine-3,5(2H,4H)-dione ([(18)F]FECUMI-101) as an imaging probe for 5-HT1A receptor agonist in nonhuman primates” (Bioorg Med Chem, 2013); call rule not given here

What was measured:
[1] = Drug uptake in baboon caudate at 111 +/- 18 MBq, iv by PET analysis in presence of WAY100635; format: ADME, organism-based; conditions: papio anubis, in vivo
Outline: (§1)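 Baboon PET run as for baseline: ketamine/isoflurane anesthesia, iv bolus of tracer, 180 min 3-D acquisition, right and left regions averaged. WAY100635 maleate (0.5 mg/kg iv in 12 mL saline) was given at 50–60 min after tracer injection as a chase/blocking challenge.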

Papio anubis = assay: Drug metabolism in baboon at 111 +/- 18 MBq, iv after 2 to 180 mins; format: ADME, organism-based; conditions: in vivo
Outline: (§2)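 Radiotracer given as an iv bolus to anesthetized baboons. Arterial blood was drawn at 2, 12, 30, 60, 90, 120, 150 and 180 min and centrifuged at 2000 rpm for 1 min. Plasma was mixed with acetonitrile, vortexed and spun at 14,000 rpm for 4 min. The supernatant was counted, then analysed by reversed-phase HPLC with radioactivity detection. Parent percentage was corrected for background and decay, with a QC standard run at the start and end.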

[2] = Drug uptake in baboon thalamus at 111 +/- 18 MBq, iv by PET analysis in presence of WAY100635; format: ADME, organism-based; conditions: papio anubis, in vivo; outline: as §1
Nucleic Acid [3] = assay: Ratio of drug level in cingulate cortex to cerebellum in baboon at 111 +/- 18 MBq, iv after 175 mins by PET analysis; format: ADME, organism-based; conditions: papio anubis, in vivo
Nucleic Acid [4] = assay: Ratio of drug level in prefrontal cortex to cerebellum in baboon at 111 +/- 18 MBq, iv after 175 mins by PET analysis; format: ADME, organism-based; conditions: papio anubis, in vivo
Nucleic Acid [5] = assay: Ratio of drug level in anterior cingulate cortex to cerebellum in baboon at 111 +/- 18 MBq, iv after 175 mins by PET analysis; format: ADME, organism-based; conditions: papio anubis, in vivo
Nucleic Acid [6] = assay: Ratio of drug level in temporal cortex to cerebellum in baboon at 111 +/- 18 MBq, iv after 175 mins by PET analysis; format: ADME, organism-based; conditions: papio anubis, in vivo
[7] = Tmax in baboon striatum at 111 +/- 18 MBq, iv by PET analysis; format: ADME, organism-based; conditions: papio anubis, in vivo
Outline: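 Baseline PET in two fasted male baboons on an ECAT EXACT HR+ scanner. Animals were immobilized with ketamine (10 mg/kg im), kept on 1.5–2.0% isoflurane via endotracheal tube, held at 37 °C core temperature, and hydrated with 0.9% NaCl. Radiotracer in 10% ethanol/saline was given as an iv bolus. Emission was recorded for 180 min in 3-D mode. Region time-activity curves used right/left averaged ROIs.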

[8] = Drug uptake in baboon amygdala at 111 +/- 18 MBq, iv by PET analysis in presence of WAY100635; format: ADME, organism-based; conditions: papio anubis, in vivo; outline: as §1
Nucleic Acid [9] = assay: Ratio of drug level in insular cortex to cerebellum in baboon at 111 +/- 18 MBq, iv after 175 mins by PET analysis; format: ADME, organism-based; conditions: papio anubis, in vivo
[10] = Drug uptake in baboon hippocampus at 111 +/- 18 MBq, iv by PET analysis in presence of WAY100635; format: ADME, organism-based; conditions: papio anubis, in vivo; outline: as §1
[11] = Metabolic stability of the compound in baboon plasma assessed as unmetabolized parent fraction after 2 mins by HPLC analysis; format: ADME, cell-free; conditions: papio anubis, read-out: Stability; outline: as §2
[12] = Metabolic stability of the compound in baboon plasma assessed as unmetabolized parent fraction after 120 mins by HPLC analysis; format: ADME, cell-free; conditions: papio anubis, read-out: Stability; outline: as §2
[13] = Tmax in baboon cerebellum at 111 +/- 18 MBq, iv by PET analysis; format: ADME, organism-based; conditions: papio anubis, in vivo
Outline: (§3)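 Two fasted male baboons were given ketamine (10 mg/kg im) and kept under 1.5–2.0% isoflurane, with core temperature held at 37 °C. Tracer in 10% ethanol/90% saline was given as an iv bolus, and 3-D emission data were acquired for 180 min. Regional time-activity curves came from regions of interest, with right and left regions averaged.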

[14] = Drug uptake in baboon anterior cingulate at 111 +/- 18 MBq, iv by PET analysis in presence of WAY100635; format: ADME, organism-based; conditions: papio anubis, in vivo; outline: as §1
[15] = Drug uptake in baboon temporal cortex at 111 +/- 18 MBq, iv by PET analysis in presence of WAY100635; format: ADME, organism-based; conditions: papio anubis, in vivo; outline: as §1
[16] = Drug uptake in baboon cingulate at 111 +/- 18 MBq, iv by PET analysis in presence of WAY100635; format: ADME, organism-based, Cingulate cortex; conditions: papio anubis, in vivo; outline: as §1
[17] = Metabolic stability of the compound in baboon plasma assessed as unmetabolized parent fraction after 90 mins by HPLC analysis; format: ADME, cell-free; conditions: papio anubis, read-out: Stability; outline: as §2
[18] = Metabolic stability of the compound in baboon plasma assessed as unmetabolized parent fraction after 150 mins by HPLC analysis; format: ADME, cell-free; conditions: papio anubis, read-out: Stability; outline: as §2
Nucleic Acid [19] = assay: Ratio of drug level in dorsal raphe nucleus to cerebellum in baboon at 111 +/- 18 MBq, iv after 175 mins by PET analysis; format: ADME, organism-based; conditions: papio anubis, in vivo
[20] = Tmax in baboon cingulate cortex at 111 +/- 18 MBq, iv by PET analysis; format: ADME, organism-based; conditions: papio anubis, in vivo; outline: as §3
[21] = Tmax in baboon amygdala at 111 +/- 18 MBq, iv by PET analysis; format: ADME, organism-based; conditions: papio anubis, in vivo; outline: as §3
Nucleic Acid [22] = assay: Ratio of drug level in thalamus to cerebellum in baboon at 111 +/- 18 MBq, iv after 175 mins by PET analysis; format: ADME, organism-based; conditions: papio anubis, in vivo
[23] = Tmax in baboon insula cortex at 111 +/- 18 MBq, iv by PET analysis; format: ADME, organism-based; conditions: papio anubis, in vivo; outline: as §3
[24] = Binding to baboon plasma proteins; conditions: papio anubis
[25] = Metabolic stability of the compound in baboon plasma assessed as unmetabolized parent fraction after 12 mins by HPLC analysis; format: ADME, cell-free; conditions: papio anubis, read-out: Stability; outline: as §2
[26] = Metabolic stability of the compound in baboon plasma assessed as unmetabolized parent fraction after 180 mins by HPLC analysis; format: ADME, cell-free; conditions: papio anubis, read-out: Stability; outline: as §2
[27] = Drug uptake in baboon prefrontal cortex at 111 +/- 18 MBq, iv by PET analysis in presence of WAY100635; format: ADME, organism-based; conditions: papio anubis, in vivo; outline: as §1
Plasma = assay: Binding to human plasma proteins
Nucleic Acid [28] = assay: Ratio of drug level in amygdala to cerebellum in baboon at 111 +/- 18 MBq, iv after 175 mins by PET analysis; format: ADME, organism-based; conditions: papio anubis, in vivo
[29] = Metabolic stability of the compound in baboon plasma assessed as unmetabolized parent fraction after 30 mins by HPLC analysis; format: ADME, cell-free; conditions: papio anubis, read-out: Stability; outline: as §2
Nucleic Acid [30] = assay: Ratio of drug level in hippocampus to cerebellum in baboon at 111 +/- 18 MBq, iv after 175 mins by PET analysis; format: ADME, organism-based; conditions: papio anubis, in vivo
[31] = Drug uptake in baboon insular cortex at 111 +/- 18 MBq, iv by PET analysis in presence of WAY100635; format: ADME, organism-based; conditions: papio anubis, in vivo; outline: as §1
[32] = Tmax in baboon prefrontal cortex at 111 +/- 18 MBq, iv by PET analysis; format: ADME, organism-based; conditions: papio anubis, in vivo; outline: as §3
[33] = Tmax in baboon hippocampus at 111 +/- 18 MBq, iv by PET analysis; format: ADME, organism-based; conditions: papio anubis, in vivo; outline: as §3
[34] = Metabolic stability of the compound in baboon plasma assessed as unmetabolized parent fraction after 60 mins by HPLC analysis; format: ADME, cell-free; conditions: papio anubis, read-out: Stability; outline: as §2
[35] = Drug uptake in baboon cerebellum at 111 +/- 18 MBq, iv by PET analysis in presence of WAY100635; format: ADME, organism-based; conditions: papio anubis, in vivo; outline: as §1

- Drug uptake [1]: Active
- Drug metabolism (Papio anubis): Active
- Drug uptake [2]: Active
- Ratio (Nucleic Acid [3]): 1.8
- Ratio (Nucleic Acid [4]): 1.8
- Ratio (Nucleic Acid [5]): 2.5
- Ratio (Nucleic Acid [6]): 2
- Tmax [7]: 3 min
- Drug uptake [8]: Active
- Ratio (Nucleic Acid [9]): 2.3
- Drug uptake [10]: Active
- remaining at 2 min [11]: 98%
- remaining at 2 h [12]: 23.5%
- Tmax [13]: 3 min
- Drug uptake [14]: Active
- Drug uptake [15]: Active
- Drug uptake [16]: Active
- remaining at 1.5 h [17]: 32.5%
- remaining at 2.5 h [18]: 21.5%
- Ratio (Nucleic Acid [19]): 1.75
- Tmax [20]: 3 min
- Tmax [21]: 3 min
- Ratio (Nucleic Acid [22]): 2
- Tmax [23]: 3 min
- plasma protein binding [24]: 35%
- remaining at 0.2 h [25]: 74%
- remaining at 3 h [26]: 18%
- Drug uptake [27]: Active
- plasma protein binding (Plasma): 11.5%
- Ratio (Nucleic Acid [28]): 2.4
- remaining at 0.5 h [29]: 51%
- Ratio (Nucleic Acid [30]): 4
- Drug uptake [31]: Active
- Tmax [32]: 3 min
- Tmax [33]: 3 min
- remaining at 1 h [34]: 37%
- Drug uptake [35]: Active
Structure (SMILES): Cn1c(=O)cnn(CCCCN2CCN(c3ccccc3OCC[18F])CC2)c1=O
